Assay results taken from ChEMBL document CHEMBL1773012, “Synthesis, spectral, crystal structure and in vitro antimicrobial evaluation of imidazole/benzotriazole substituted piperidin-4-one derivatives” (2011).
In brackets after ≈: the same amount, converted by molar mass. Activity calls are given as the source filed them. The rule behind the calls is not given here.

Tests used:
[1] = test system: Rhizopus; assay: Antimicrobial activity against Rhizopus sp. ATCC 2842 after 72 to 96 hrs by two fold serial dilution method; assay type: functional
How it was run: (§1)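 Two-fold serial dilution in Sabouraud dextrose broth. Spores from 24 h to 7-day-old Sabouraud agar slant cultures were suspended in SDB. Compounds and reference drugs were tested at 200, 100, 50, 25, 12.5 and 6.25. Tubes were incubated in a BOD incubator, and MIC was recorded visually after 72–96 h.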

[2] = test system: Aspergillus niger; assay: Antimicrobial activity against Aspergillus niger ATCC 635 after 72 to 96 hrs by two fold serial dilution method; assay type: functional; how it was run: as §1
[3] = test system: Cryptococcus neoformans; assay: Antimicrobial activity against Cryptococcus neoformans ATCC 3235 after 72 to 96 hrs by two fold serial dilution method; assay type: functional; how it was run: as §1
[4] = test system: Staphylococcus aureus; assay: Antimicrobial activity against Staphylococcus aureus ATCC 25930 after 24 hrs by two fold serial dilution method; assay type: functional
How it was run: (§2)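 Nutrient broth two-fold serial dilution. Inoculum was seeded NB prepared from 24 h nutrient-agar cultures grown at 37 ± 1 °C and adjusted with sterile saline to 1×10⁴–10⁵ CFU. Compounds and reference drugs were tested at 200, 100, 50, 25, 12.5 and 6.25. Tubes were incubated in a BOD incubator, and MIC was read visually after 24 h.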

[5] = test system: Candida albicans; assay: Antimicrobial activity against Candida albicans ATCC 3430 by two fold serial dilution method; assay type: functional
How it was run: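 Sabouraud dextrose broth two-fold serial dilution. Cells or spores from 24 h to 7-day-old Sabouraud agar slant cultures were suspended in SDB. Test and reference agents were tested at 200, 100, 50, 25, 12.5 and 6.25. Tubes were incubated in a BOD incubator, with MIC read by visual observation.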

[6] = test system: Bacillus subtilis; assay: Antimicrobial activity against Bacillus subtilis ATCC 530 after 24 hrs by two fold serial dilution method; assay type: functional; how it was run: as §2
[7] = test system: Aspergillus flavus; assay: Antimicrobial activity against Aspergillus flavus ATCC 525 after 72 to 96 hrs by two fold serial dilution method; assay type: functional; how it was run: as §1
[8] = test system: Escherichia coli; assay: Antimicrobial activity against Escherichia coli ATCC 26032 after 24 hrs by two fold serial dilution method; assay type: functional; conditions: ATCC 26032, 24 h; how it was run: as §2
[9] = test system: Klebsiella pneumoniae; assay: Antimicrobial activity against Klebsiella pneumoniae ATCC 16425 after 24 hrs by two fold serial dilution method; assay type: functional; how it was run: as §2
[10] = test system: Salmonella typhi; assay: Antimicrobial activity against Salmonella typhi ATCC 25021 after 24 hrs by two fold serial dilution method; assay type: functional, Salmonella enterica subsp. enterica serovar Typhi; conditions: Salmonella enterica, ATCC 25021, 24 h
How it was run: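 Two-fold serial dilution in nutrient broth. Seeded broth was made from 24 h bacterial cultures on nutrient agar grown at 37 ± 1 °C, and the suspension was adjusted with sterile saline to 1×10⁴–10⁵ CFU. Compounds and reference drugs were tested at 200, 100, 50, 25, 12.5 and 6.25. Tubes were incubated in a BOD incubator, and the MIC was read visually after 24 h.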

| SMILES | MIC [1] [µg/mL] | MIC [2] | MIC [3] [µg/mL] | MIC ([4]; ATCC 25930, 24 h) [µg/mL] | MIC [5] | MIC [6] | MIC [7] | MIC [8] [µg/mL] | MIC ([9]; ATCC 16425, 24 h) [µg/mL] | MIC [10] [µg/mL] | MIC ([6]; ATCC 530, 24 h) [µg/mL] | MIC [4] | MIC [9] |
| --- | --- | --- | --- | --- | --- | --- | --- | --- | --- | --- | --- | --- | --- |
| CCC1C(=O)CC(c2ccccc2)N(C(=O)Cn2ccnc2)C1c1ccccc1 (centres undefined) | 100 (≈ 258 µM) | inactive | 50 (≈ 129 µM) | 200 (≈ 516 µM) | 200 µg/mL (≈ 516 µM) | inactive | 200 µg/mL (≈ 516 µM) | 50 (≈ 129 µM) | 100 (≈ 258 µM) | 200 (≈ 516 µM) | – | – | – |
| CC1C(=O)CC(c2ccccc2)N(C(=O)Cn2ccnc2)C1c1ccccc1 (centres undefined) | 100 (≈ 268 µM) | 200 µg/mL (≈ 536 µM) | 100 (≈ 268 µM) | 100 (≈ 268 µM) | 100 µg/mL (≈ 268 µM) | – | 100 µg/mL (≈ 268 µM) | 100 (≈ 268 µM) | 50 (≈ 134 µM) | 200 (≈ 536 µM) | 25 (≈ 66.9 µM) | – | – |
| CC1C(=O)C(C)C(c2cccc(F)c2)N(C(=O)Cn2nnc3ccccc32)C1c1cccc(F)c1 (centres undefined) | 100 (≈ 211 µM) | 200 µg/mL (≈ 421 µM) | 100 (≈ 211 µM) | 50 (≈ 105 µM) | inactive | – | 200 µg/mL (≈ 421 µM) | 50 (≈ 105 µM) | 25 (≈ 52.7 µM) | – | 25 (≈ 52.7 µM) | – | – |
| CC1C(=O)C(C)C(c2ccccc2)N(C(=O)Cn2ccnc2)C1c1ccccc1 (centres undefined) | 200 (≈ 516 µM) | 100 µg/mL (≈ 258 µM) | 100 (≈ 258 µM) | – | inactive | – | 100 µg/mL (≈ 258 µM) | 6.25 (≈ 16.1 µM) | 100 (≈ 258 µM) | 100 (≈ 258 µM) | 100 (≈ 258 µM) | inactive | – |
| COc1ccc(C2C(C)C(=O)C(C)C(c3ccc(OC)cc3)N2C(=O)Cn2ccnc2)cc1 (centres undefined) | 100 (≈ 223 µM) | inactive | 50 (≈ 112 µM) | 100 (≈ 223 µM) | 6.25 µg/mL (≈ 14 µM) | – | 100 µg/mL (≈ 223 µM) | 25 (≈ 55.9 µM) | 200 (≈ 447 µM) | 100 (≈ 223 µM) | 50 (≈ 112 µM) | – | – |
| CC1C(=O)C(C)C(c2cccc(F)c2)N(C(=O)Cn2ccnc2)C1c1cccc(F)c1 (centres undefined) | 25 (≈ 59 µM) | 100 µg/mL (≈ 236 µM) | 6.25 (≈ 14.8 µM) | 50 (≈ 118 µM) | 50 µg/mL (≈ 118 µM) | inactive | inactive | 200 (≈ 472 µM) | 200 (≈ 472 µM) | 50 (≈ 118 µM) | – | – | – |
| C[C@@H]1[C@H](O)[C@@H](C)/C=C/C=C/C=C/C=C/C=C/C=C/C=C/[C@H](O[C@@H]2O[C@H](C)[C@@H](O)[C@H](N)[C@@H]2O)C[C@@H]2O[C@](O)(C[C@@H](O)C[C@@H](O)[C@H](O)CC[C@@H](O)C[C@@H](O)CC(=O)O[C@H]1C)C[C@H](O)[C@H]2C(=O)O [AMPHOTERICIN B] | 25 (≈ 27.1 µM) | 50 µg/mL (≈ 54.1 µM) | 25 (≈ 27.1 µM) | – | 25 µg/mL (≈ 27.1 µM) | – | 50 µg/mL (≈ 54.1 µM) | – | – | – | – | – | – |
| CN[C@@H]1[C@H](O[C@H]2[C@H](O[C@H]3[C@H](O)[C@@H](O)[C@H](N=C(N)N)[C@@H](O)[C@@H]3N=C(N)N)O[C@@H](C)[C@]2(O)C=O)O[C@@H](CO)[C@H](O)[C@H]1O [STREPTOMYCIN] | – | – | – | 50 (≈ 86 µM) | – | – | – | 12.5 (≈ 21.5 µM) | 25 (≈ 43 µM) | 50 (≈ 86 µM) | 12.5 (≈ 21.5 µM) | – | – |
| CC(C)C1C(=O)CC(c2ccccc2)N(C(=O)Cn2ccnc2)C1c1ccccc1 (centres undefined) | 50 (≈ 125 µM) | 12.5 µg/mL (≈ 31.1 µM) | 25 (≈ 62.3 µM) | 100 (≈ 249 µM) | 100 µg/mL (≈ 249 µM) | – | 100 µg/mL (≈ 249 µM) | 100 (≈ 249 µM) | – | 25 (≈ 62.3 µM) | 12.5 (≈ 31.1 µM) | – | inactive |
